The source made the active and inactive calls. No cut-off for these calls is given here.
Key:
[1] = biological target: Endothelial PAS domain-containing protein 1 (Homo sapiens) (UniProt Q99814); test: Inhibition of HIF-2alpha expressed in 786O cells assessed as inhibition of VEGF expression by luciferase reporter gene assay; assay type: cell-based
COLO 205 [2] = test: Cytotoxicity against human COLO205 cells after 2 days by XTT assay; assay type: functional, cell-based; conditions: COLO 205, 48 h
Outline: (§1)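 Test samples were supplied as DMSO solutions and applied to human colon tumour KM12 and COLO205 cells in a two-day in vitro XTT-based antiproliferative assay. Activity was expressed as IC50 (μM).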

KM12 [3] = test: Cytotoxicity against human KM12 cells after 2 days by XTT assay; assay type: functional, cell-based; conditions: KM12, 48 h; outline: as §1
KM12 [4] = test: Growth inhibition of human KM12 cells after 2 days by XTT assay; assay type: functional, cell-based; conditions: KM12, 48 h; outline: as §1
COLO 205 [5] = test: Growth inhibition of human COLO205 cells after 2 days by XTT assay; assay type: functional, cell-based; conditions: COLO 205, 48 h; outline: as §1

Sequence of Endothelial PAS domain-containing protein 1 (Homo sapiens) (Q99814 whole entry, the tested form may be a part): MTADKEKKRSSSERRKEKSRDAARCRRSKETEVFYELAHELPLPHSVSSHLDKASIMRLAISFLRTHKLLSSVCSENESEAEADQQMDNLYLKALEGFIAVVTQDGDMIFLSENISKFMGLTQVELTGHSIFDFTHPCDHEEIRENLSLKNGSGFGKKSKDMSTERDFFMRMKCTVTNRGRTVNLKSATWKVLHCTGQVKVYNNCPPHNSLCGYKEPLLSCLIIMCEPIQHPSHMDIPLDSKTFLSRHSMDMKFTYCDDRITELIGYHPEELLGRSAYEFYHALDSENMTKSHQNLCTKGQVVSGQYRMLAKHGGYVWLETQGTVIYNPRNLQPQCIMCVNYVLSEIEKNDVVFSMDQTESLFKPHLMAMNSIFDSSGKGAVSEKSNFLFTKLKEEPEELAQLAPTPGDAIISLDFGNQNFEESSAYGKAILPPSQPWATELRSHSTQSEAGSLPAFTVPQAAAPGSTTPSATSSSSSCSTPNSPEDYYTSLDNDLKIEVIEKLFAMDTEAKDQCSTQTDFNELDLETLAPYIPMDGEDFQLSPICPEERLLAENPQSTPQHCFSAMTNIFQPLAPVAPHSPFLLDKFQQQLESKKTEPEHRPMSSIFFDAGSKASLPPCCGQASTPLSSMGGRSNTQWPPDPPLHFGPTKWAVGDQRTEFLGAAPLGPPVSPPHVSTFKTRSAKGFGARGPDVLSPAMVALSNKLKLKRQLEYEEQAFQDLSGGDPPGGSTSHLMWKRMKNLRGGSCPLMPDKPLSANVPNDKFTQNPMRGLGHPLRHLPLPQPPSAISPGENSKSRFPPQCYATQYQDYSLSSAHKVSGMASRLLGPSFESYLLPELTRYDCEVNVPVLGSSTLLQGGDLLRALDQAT

| inhibition [1] | IC50 (COLO 205 [5]) | Compound | IC50 (COLO 205 [2]) | IC50 (KM12 [3]) | IC50 (KM12 [4]) |
| --- | --- | --- | --- | --- | --- |
| inactive | 20 µM | C=C1[C@@H](OC(C)=O)C[C@H]2[C@@](C)(CC[C@H]3C(C)(C)CCC[C@]23C)[C@@H]1C[C@H](O)[C@H](CCOC(C)=O)C(C)=O [FLABELLIFERIN A] | 20 µM | 15 µM | 15 µM |
| inactive | 20 µM | CC(=O)O[C@H]1C[C@H]2[C@@](C)(CC[C@H]3C(C)(C)CCC[C@]23C)[C@@H]2C[C@H](O)C(C(C)=O)=C[C@@]12C [FLABELLIFERIN B] | 20 µM | 18 µM | 18 µM |

Source: ChEMBL document CHEMBL2086315, “Flabelliferins A and B, sesterterpenoids from the South Pacific sponge Carteriospongia flabellifera” (J Nat Prod, 2012)
